# Assay results from ChEMBL document CHEMBL3124849, “Total synthesis of burkholdacs A and B and 5,6,20-tri-epi-burkholdac A: HDAC inhibition and antiproliferative activity” (Eur J Med Chem, 2014).
# Columns and labels:
# SF-268 = test: Cytotoxicity against human SF268 cells by SRB assay; type: functional
# How it was run: (§1)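 Tested at the Japanese Foundation for Cancer Research panel of 39 human cancer cell lines. Five concentrations per compound, spanning 10^-10 to 10^-6 M or 10^-8 to 10^-4 M. Growth measured by sulforhodamine B colorimetry. GI50 is the concentration giving 50% growth inhibition relative to control.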
# U-251 = test: Cytotoxicity against human U251 cells by SRB assay; type: functional; how it was run: as §1
# MDA-MB-231 = test: Cytotoxicity against human MDA-MB-231 cells by SRB assay; type: functional; how it was run: as §1
# [1] = Cytotoxicity against human HBC5 cells by SRB assay; type: functional; how it was run: as §1
# MCF7 = test: Cytotoxicity against human MCF7 cells by SRB assay; type: functional; how it was run: as §1
# [2] = Cytotoxicity against human BSY1 cells by SRB assay; type: functional; settings: BSY-1; how it was run: as §1
# [3] = Cytotoxicity against human HBC4 cells by SRB assay; type: functional; how it was run: as §1
# [4] = target: T1, Protein deacetylase HDAC6 (Mus musculus, UniProt Q9Z2V5); test: Inhibition of mouse HDAC6 expressed in human 293T cells using Ac-KGLGK(Ac)-MCA as substrate after 30 mins by fluorescence assay; type: cell-based
# T1 sequence (Q9Z2V5 whole entry): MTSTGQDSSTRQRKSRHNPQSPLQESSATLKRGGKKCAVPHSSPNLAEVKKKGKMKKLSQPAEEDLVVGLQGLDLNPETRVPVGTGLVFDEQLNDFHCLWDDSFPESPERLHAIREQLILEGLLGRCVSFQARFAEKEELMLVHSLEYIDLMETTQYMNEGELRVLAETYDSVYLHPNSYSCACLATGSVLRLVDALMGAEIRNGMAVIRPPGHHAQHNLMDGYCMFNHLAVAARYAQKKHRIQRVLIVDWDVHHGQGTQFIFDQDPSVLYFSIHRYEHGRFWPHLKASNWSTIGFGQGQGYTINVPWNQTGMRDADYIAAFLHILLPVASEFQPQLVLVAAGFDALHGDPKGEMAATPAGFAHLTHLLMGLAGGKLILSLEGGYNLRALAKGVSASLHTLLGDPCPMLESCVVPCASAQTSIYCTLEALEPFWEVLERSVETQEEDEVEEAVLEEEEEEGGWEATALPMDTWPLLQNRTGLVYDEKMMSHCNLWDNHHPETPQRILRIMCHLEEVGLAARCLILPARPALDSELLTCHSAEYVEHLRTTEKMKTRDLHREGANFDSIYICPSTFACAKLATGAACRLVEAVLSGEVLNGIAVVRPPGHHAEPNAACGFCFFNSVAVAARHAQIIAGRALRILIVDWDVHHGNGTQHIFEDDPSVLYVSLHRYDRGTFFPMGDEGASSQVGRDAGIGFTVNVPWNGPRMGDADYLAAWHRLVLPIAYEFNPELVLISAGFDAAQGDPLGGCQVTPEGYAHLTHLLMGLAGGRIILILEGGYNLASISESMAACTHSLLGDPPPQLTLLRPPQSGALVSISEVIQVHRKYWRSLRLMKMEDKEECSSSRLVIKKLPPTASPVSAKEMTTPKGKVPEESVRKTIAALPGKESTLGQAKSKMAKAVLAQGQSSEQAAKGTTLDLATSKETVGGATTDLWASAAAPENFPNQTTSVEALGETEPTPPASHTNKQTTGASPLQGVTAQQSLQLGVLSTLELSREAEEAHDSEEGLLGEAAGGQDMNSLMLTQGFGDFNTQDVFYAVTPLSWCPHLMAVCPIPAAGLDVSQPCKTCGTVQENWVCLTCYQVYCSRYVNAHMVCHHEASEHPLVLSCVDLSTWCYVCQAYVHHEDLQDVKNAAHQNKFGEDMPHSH
# Histone deacetylase 1 [5] = target: T2, Histone deacetylase 1 (Homo sapiens, UniProt Q13547); test: Inhibition of human HDAC1 expressed in human 293T cells using Ac-KGLGK(Ac)-MCA as substrate after 30 mins by fluorescence assay
# T2 sequence (Q13547 whole entry): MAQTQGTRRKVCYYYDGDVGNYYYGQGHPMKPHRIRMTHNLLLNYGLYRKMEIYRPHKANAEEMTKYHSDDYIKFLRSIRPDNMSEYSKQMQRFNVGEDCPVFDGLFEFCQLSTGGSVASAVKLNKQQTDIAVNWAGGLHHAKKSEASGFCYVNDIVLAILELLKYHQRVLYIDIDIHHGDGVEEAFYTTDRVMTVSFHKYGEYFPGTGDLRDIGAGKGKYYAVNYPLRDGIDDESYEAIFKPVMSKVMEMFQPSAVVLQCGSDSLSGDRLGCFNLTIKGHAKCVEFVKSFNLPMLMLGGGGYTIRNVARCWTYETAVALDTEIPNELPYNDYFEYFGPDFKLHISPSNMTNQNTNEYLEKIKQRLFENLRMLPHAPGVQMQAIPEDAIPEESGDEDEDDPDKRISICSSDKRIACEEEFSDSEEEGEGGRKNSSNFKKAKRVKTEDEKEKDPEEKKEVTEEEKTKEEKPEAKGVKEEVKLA
# PC-3 = test: Cytotoxicity against human PC3 cells by SRB assay; type: functional; how it was run: as §1
# DU-145 = test: Cytotoxicity against human DU145 cells by SRB assay; type: functional; how it was run: as §1
# [6] = Cytotoxicity against human MKN45 cells by SRB assay; type: functional; settings: MKN-45; how it was run: as §1
# [7] = Cytotoxicity against human MKN74 cells by SRB assay; type: functional; settings: MKN-74; how it was run: as §1
# [8] = Cytotoxicity against human MKN7 cells by SRB assay; type: functional; settings: MKN-7; how it was run: as §1
# [9] = Cytotoxicity against human MKN28 cells by SRB assay; type: functional; settings: MKN-28; how it was run: as §1
# [10] = Cytotoxicity against human MKN1 cells by SRB assay; type: functional; settings: MKN-1; how it was run: as §1
# St-4 = test: Cytotoxicity against human St-4 cells by SRB assay; type: functional; how it was run: as §1
# ACHN = test: Cytotoxicity against human ACHN cells by SRB assay; type: functional; how it was run: as §1
# [11] = Cytotoxicity against human RXF631L cells by SRB assay; type: functional; settings: RXF 631; how it was run: as §1
# SK-OV-3 = test: Cytotoxicity against human SKOV3 cells by SRB assay; type: functional; how it was run: as §1
# OVCAR-8 = test: Cytotoxicity against human OVCAR8 cells by SRB assay; type: functional; how it was run: as §1
# [12] = Cytotoxicity against human OVCAR5 cells by SRB assay; type: functional; settings: OVCAR-5; how it was run: as §1
# [13] = Cytotoxicity against human OVCAR4 cells by SRB assay; type: functional; settings: OVCAR-4; how it was run: as §1
# OVCAR-3 = test: Cytotoxicity against human OVCAR3 cells by SRB assay; type: functional; how it was run: as §1
# LOX IMVI = test: Cytotoxicity against human LOXIMVI cells by SRB assay; type: functional; how it was run: as §1
# [14] = Cytotoxicity against human DMS273 cells by SRB assay; type: functional; settings: DMS-273; how it was run: as §1
# [15] = Cytotoxicity against human DMS114 cells by SRB assay; type: functional; settings: DMS-114; how it was run: as §1
# NCI-H460 = test: Cytotoxicity against human NCI-H460 cells by SRB assay; type: functional; how it was run: as §1
# A549 = test: Cytotoxicity against human A549 cells by SRB assay; type: functional; how it was run: as §1
# NCI-H226 = test: Cytotoxicity against human NCI-H226 cells by SRB assay; type: functional; how it was run: as §1
# NCI-H522 = test: Cytotoxicity against human NCI-H522 cells by SRB assay; type: functional; how it was run: as §1
# NCI-H23 = test: Cytotoxicity against human NCI-H23 cells by SRB assay; type: functional; how it was run: as §1
# HCT-116 = test: Cytotoxicity against human HCT116 cells by SRB assay; type: functional; how it was run: as §1
# HCT-15 = test: Cytotoxicity against human HCT15 cells by SRB assay; type: functional; how it was run: as §1
# HT-29 = test: Cytotoxicity against human HT-29 cells by SRB assay; type: functional; how it was run: as §1
# KM12 = test: Cytotoxicity against human KM12 cells by SRB assay; type: functional; how it was run: as §1
# [16] = Cytotoxicity against human SNB78 cells by SRB assay; type: functional; settings: SNB-78; how it was run: as §1
# HCC 2998 = test: Cytotoxicity against human HCC2998 cells by SRB assay; type: functional; how it was run: as §1
# SNB-75 = test: Cytotoxicity against human SNB75 cells by SRB assay; type: functional; how it was run: as §1
# SF-295 = test: Cytotoxicity against human SF295 cells by SRB assay; type: functional; how it was run: as §1
# SF-539 = test: Cytotoxicity against human SF539 cells by SRB assay; type: functional; how it was run: as §1
# Histone deacetylase 1 [17] = target: T2, Histone deacetylase 1; test: Ratio of FK228 IC50 to compound IC50 for human HDAC1 expressed in human 293T cells; type: cell-based
# How it was run: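 FLAG-tagged human HDAC1 was expressed transiently in 293T cells (pcDNA3-HDAC1), immunoprecipitated with anti-FLAG M2 and eluted with FLAG peptide. Enzyme was incubated with 2 mM stock Ac-KGLGK(Ac)-MCA in 20 mM Tris-HCl pH 8.0, 150 mM NaCl, 10% glycerol, 100 μM DTT, for 30 min at 37 °C. Trypsin then released AMC, read by fluorescence. IC50 is the mean of ≥3 dose-response curves; FK228 reference run alongside.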
# [18] = Selectivity index, ratio of IC50 for mouse HDAC6 to IC50 for human HDAC1
# How it was run: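 Ratio of HDAC6 IC50 to HDAC1 IC50. Both enzymes were FLAG-immunopurified from transfected 293T cells: human HDAC1 and mouse HDAC6. Each was assayed on Ac-KGLGK(Ac)-MCA with 100 µM DTT at 37 °C for 30 min, developed with trypsin, and AMC read by fluorescence. IC50s are means of ≥3 curves.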
smiles,measurement,setting,value
CSCC[C@@H]1NC(=O)C[C@H]2/C=C/CCSSC[C@@H](NC1=O)C(=O)N[C@@H](C(C)C)[C@H](O)CC(=O)O2,GI50,SF-268,960 nM
same,GI50,U-251,410 nM
same,GI50,MDA-MB-231,1800 nM
same,GI50,[1],1900 nM
same,GI50,MCF7,1800 nM
same,GI50,[2],1600 nM
same,GI50,[3],1300 nM
same,IC50,[4],> 10000 nM
same,IC50,Histone deacetylase 1 [5],337 nM
same,GI50,PC-3,1600 nM
same,GI50,DU-145,1500 nM
same,GI50,[6],3700 nM
same,GI50,[7],1500 nM
same,GI50,[8],2100 nM
same,GI50,[9],1900 nM
same,GI50,[10],1400 nM
same,GI50,St-4,3400 nM
same,GI50,ACHN,4400 nM
same,GI50,[11],4000 nM
same,GI50,SK-OV-3,1700 nM
same,GI50,OVCAR-8,1900 nM
same,GI50,[12],1300 nM
same,GI50,[13],1800 nM
same,GI50,OVCAR-3,1800 nM
same,GI50,LOX IMVI,230 nM
same,GI50,[14],2300 nM
same,GI50,[15],1300 nM
same,GI50,NCI-H460,1800 nM
same,GI50,A549,1400 nM
same,GI50,NCI-H226,1700 nM
same,GI50,NCI-H522,360 nM
same,GI50,NCI-H23,1600 nM
same,GI50,HCT-116,540 nM
same,GI50,HCT-15,15000 nM
same,GI50,HT-29,1400 nM
same,GI50,KM12,1600 nM
same,GI50,[16],1700 nM
same,GI50,HCC 2998,1700 nM
same,GI50,SNB-75,1000 nM
same,GI50,SF-295,1600 nM
same,GI50,SF-539,1800 nM
CSCC[C@H]1NC(=O)C[C@H]2/C=C/CCSSC[C@@H](NC1=O)C(=O)N[C@H](C(C)C)[C@@H](O)CC(=O)O2,GI50,SF-268,1.8 nM
same,GI50,U-251,2.2 nM
same,GI50,MDA-MB-231,1.8 nM
same,GI50,[1],7.8 nM
same,GI50,MCF7,2 nM
same,GI50,[2],4 nM
same,GI50,[3],3 nM
same,Ratio IC50,Histone deacetylase 1 [17],3
same,Ratio IC50,[18],1640
same,IC50,[4],1970 nM
same,IC50,Histone deacetylase 1 [5],1.2 nM
same,GI50,PC-3,4.4 nM
same,GI50,DU-145,0.82 nM
same,GI50,[6],7.6 nM
same,GI50,[7],1.8 nM
same,GI50,[8],4.1 nM
same,GI50,[9],8.5 nM
same,GI50,[10],0.67 nM
same,GI50,St-4,8.1 nM
same,GI50,ACHN,3.4 nM
same,GI50,[11],1.3 nM
same,GI50,SK-OV-3,0.78 nM
same,GI50,OVCAR-8,0.68 nM
same,GI50,[12],1 nM
same,GI50,[13],5.8 nM
same,GI50,OVCAR-3,2.2 nM
same,GI50,LOX IMVI,0.5 nM
same,GI50,[14],3 nM
same,GI50,[15],0.97 nM
same,GI50,NCI-H460,0.91 nM
same,GI50,A549,0.57 nM
same,GI50,NCI-H226,0.47 nM
same,GI50,NCI-H522,0.2 nM
same,GI50,NCI-H23,0.64 nM
same,GI50,HCT-116,0.51 nM
same,GI50,HCT-15,300 nM
same,GI50,HT-29,0.65 nM
same,GI50,KM12,0.76 nM
same,GI50,[16],460 nM
same,GI50,HCC 2998,0.67 nM
same,GI50,SNB-75,3.6 nM
same,GI50,SF-295,3 nM
same,GI50,SF-539,0.72 nM
CCC(C)[C@H]1NC(=O)[C@H]2CSSCC/C=C/[C@H](CC(=O)N[C@H](C)C(=O)N2)OC(=O)C[C@@H]1O (stereo not given in full),Ratio IC50,[18],636
